# Compound activity from PubChem BioAssay.
# MC4R antagonist: blocks human MC4R cAMP signaling. P32245. MC4R-expressing cells, MTII-stimulated cAMP, LANCE TR-FRET. inhibition, % at 6.5 µM. 360,000 tested, 0.48% active;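 active = inhibition above its plate's cutoff, the mean of tested wells on that plate plus 3 SD, cut at about 29% in these data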;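 note: 0% = Melanotan II alone and 100% = Melanotan II plus saturating MCL0020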
# Target sequence (P32245 whole entry, looked up): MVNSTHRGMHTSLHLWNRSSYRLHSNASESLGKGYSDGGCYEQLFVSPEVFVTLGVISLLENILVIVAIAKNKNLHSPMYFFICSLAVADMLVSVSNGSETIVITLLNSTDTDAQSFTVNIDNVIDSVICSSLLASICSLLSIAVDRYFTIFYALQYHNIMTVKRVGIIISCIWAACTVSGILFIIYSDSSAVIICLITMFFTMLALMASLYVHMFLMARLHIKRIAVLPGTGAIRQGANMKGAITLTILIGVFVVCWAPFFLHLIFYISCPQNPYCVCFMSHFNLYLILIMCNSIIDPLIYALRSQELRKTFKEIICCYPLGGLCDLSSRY
#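 System – human MC4R-expressing U2OS cells · Also added – Melanotan II · Dosing – one concentration, 6.5 µM nominal · Timing – 30-min compound, 1-h challenge, 1-h detection, room temperature · Measured by – Eu-cAMP/anti-cAMP TR-FRET, emission 671 nm · Replicates – singlicate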
# MC4R ag barr: activates human MC4R beta-arrestin recruitment; 360,000 tested, 0.98% active; U2OS MC4R beta-arrestin complementation, luminescence; percent of melanotan II response, DMSO zero; activation, % at 8.9 µM;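 active = activation above a per-plate cutoff, the mean activation of sample wells on that plate plus 3 SD, cut at about 8% in these data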
# TAAR1 antag: human TAAR1 antagonism. Q96RJ0. CHO RD-HGA16 TAAR1, Fluo-8 calcium fluorescence, antagonist. inhibition, % at 3 µM. 360,000 tested, 1.5% active. AID 624466;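 active = inhibition above a per-plate cutoff, the mean inhibition of test compounds on that plate plus 3 SD, cut at about 49% in these data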;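 note: 0% = DMSO plus EC80 beta-PEA response and 100% = DMSO alone without agonist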
#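 System: CHO RD-HGA16 cells bearing hTAAR1. Reagent: EC80 β-phenethylamine stimulus. Schedule: seeding 17-24 h prior, 75-min 37 °C, 30-min RT dye loading. Signal: Fluo-8 intracellular calcium dye fluorescence, real-time kinetic reads. Read-out: % inhibition from peak post-agonist over basal fluorescence ratio. Benchmarks: vehicle wells and EC80 agonist wells. Replicates: n of 1.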
# HTR2A ag: mouse HTR2A agonism via beta-arrestin recruitment; P35363; CHO-K1 mHTR2A beta-arrestin complementation, luminescence; percent of 30 µM serotonin response; activation, % at 7.6 µM; 360,000 tested, 0.66% active;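 active = activation above a run cutoff, the mean activation of all tested compounds plus 3 SD, cut at about 14% in these data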;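 note: 0% = plate median of compound wells and 100% = 30 µM serotonin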
# B2AR ag: human beta-2 adrenergic receptor agonism by FAP. P07550. Am2.2-beta2AR cells, FAP receptor internalization, flow cytometry. response, % (no concentration beside the values). 340,000 tested, 0.43% active;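 active = response above a set limit, near 3 SD of response in nonfluorescent compounds, cut at about 42% in these data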
# TAAR1 agonist: agonists of human TAAR1 | Q96RJ0 | CHO RD-HGA16 TAAR1, Fluo-8 calcium fluorescence; vehicle wells 0%, saturating PEA agonist 100% | 360,000 tested, 0.99% active | activation, % at 3 µM;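 active = activation above the mean activation of all test compounds in the run plus 3 SD, cut at about 38% in these data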
#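 Test system: RD-HGA16 (CHO) cells co-expressing Gα16 and hTAAR1; dosing: one-point dosing at 3 µM (nominal); timing: 17-24 h seeding, 75 min 37 °C dye, 30 min RT; signal: kinetic Fluo-8 calcium fluorescence; read-out basis: % activation relative to PEA EC100 response; controls: DMSO and PEA EC100; replicates: n 1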
# * hit, by the source's call; x = no result given. Most compounds without a hit are left out; they make up all but 4.3% or so of the library.
SMILES,MC4R antagonist,MC4R ag barr,TAAR1 antag,HTR2A ag,B2AR ag,TAAR1 agonist
Cc1nn(Cc2ccc(Cl)cc2)c(=O)n1N(C)c1ncc(C(F)(F)F)cc1Cl,3,9.2*,0,-2,1,3
N#Cc1c(-c2ccccc2)cc2nc3ccccc3n2c1N,-8,-1,41,5,-20,4
CCCCNC(=O)c1cccc2c(=O)c(C)c(-c3ccccc3)oc12,-10,3,26,0,-17,32
COc1ccc(CCNC(=O)/C=C/C(=O)O)cc1OC,-3,-3,-13,5,1,41*
CCOc1ccc2ccc(OCC)c(/C=N/n3cnnc3)c2c1,-2,-2,1,9,-2,0
O=C(CN1CCC(C(O)(c2ccccc2)c2ccccc2)CC1)Nc1ccccc1,4,0,-2,-7,2,24
CCc1ccc(O)c(CNCCNCc2cc(CC)ccc2O)c1,9,3,24,-15,27,42*
CCOC(=O)c1c(C)[nH]c(C(=O)COC(=O)C(C)N2C(=O)C3CCCCC3C2=O)c1C (configuration not stated),16,0,51*,2,12,22
Cc1cc(C)c(CSc2ncc(-c3ccc([N+](=O)[O-])cc3)[nH]2)c(C)c1,-2,-3,60*,-5,16,7
Cc1ccc2nc(SCC(=O)Nc3ccc(F)c([N+](=O)[O-])c3)[nH]c2c1,13,-3,4,-2,6,5
COc1ccccc1NC(=O)N(C)C[C@H]1Oc2ncc(C#CCN(C)C)cc2C(=O)N([C@H](C)CO)C[C@H]1C,11,-2,x,2,x,x
CN1C(=O)Cc2cc(S(=O)(=O)N3CCN(c4ccc(Cl)cc4)CC3)ccc21,3,2,-56,15*,-5,-1
O=C(Nc1cccc(S(=O)(=O)N2CCCC2)c1)c1cc(-c2ccccn2)nc2ccccc12,11,-1,53*,-5,2,21
CCN=C1SC(C(=O)Nc2cccc(Cl)c2)CC(=O)N1CC (configuration not stated),7,0,58*,2,5,23
Cc1ccccc1CN1N=C(/C=C/c2ccccc2)CCC1=O,2,-1,-21,-6,48*,2
COc1cc(/C=C2\SC(=Nc3cccnc3)NC2=O)cc(OC)c1OC,13,2,3,10,3,0
CC(=O)N(CCc1ccccc1)Cc1cc2ccc(C)c(C)c2[nH]c1=O,18,0,11,-7,3,41*
COc1cccc(-c2sc3ccc(OC)cc3c2-c2ccc(OCCN(C)C)cc2)c1,13,10*,51*,-7,23,37
c1ccc(-c2nnc(N3CCN(c4ccccn4)CC3)c3ccccc23)cc1,0,2,50*,9,23,4
COC(=O)c1ccc(/C=N/NC(=O)c2ccccc2Cl)cc1,-6,-1,14,6,2,1
CCCNS(=O)(=O)/C=C/c1ccccc1,3,-1,0,-1,-3,-2
CCN(CC(=O)NC1CC1)S(=O)(=O)c1ccccc1,2,-2,-20,3,-17,1
O=C1Nc2ccccc2SC1=Cc1ccccc1,0,-1,10,0,x,9
Cc1ccc(N=C2NC(=O)/C(=C/c3cccn3C)S2)cc1,-20,0,-25,-8,6,3
CC(C)C[C@H]1CN=C(Nc2ccccc2)N1CC1CCC(C(C)(C)C)CC1 (some centres not stated),-1,8,x,0,33,x
SMILES,MC4R antagonist,MC4R ag barr,TAAR1 antag,HTR2A ag,B2AR ag,TAAR1 agonist
Nc1nc(NCc2ccc(Cl)cc2)nc(NCCO)c1[N+](=O)[O-],-21,0,-30,4,-7,45*
CCc1cccc(C)c1NC(=S)NCC(c1cccnc1)N1CCOCC1 (configuration not stated),9,0,11,0,0,3
Cc1cc(SC#N)cc(C)c1NC(=O)CCl,-21,-1,-1,0,35,2
CN(C)S(=O)(=O)c1cccc(NC(=O)COc2ccc(C(=O)c3ccccc3)cc2)c1,17,-3,51*,6,-4,6
CCOC(=O)C1=C(N)n2c(s/c(=C\c3ccco3)c2=O)=C(C(=O)OC(C)C)C1c1ccco1 (configuration not stated),6,0,-1,0,65*,1
CCOC(=O)N1CCC(NC(=O)c2cc(C(=O)NCc3ccc(F)cc3)ccc2CO)CC1,7,-1,0,2,-5,56*
Cc1cc(C)cc(-n2c(N)c(C(=O)Nc3c(C)n(C)n(-c4ccccc4)c3=O)c3nc4ccccc4nc32)c1,14,3,41,-1,11,19
CC(C)(C)S(=O)N1Cc2cc(C(=O)N[C@@H]3CCN(Cc4ccccc4)C3)nc(-c3cccc(-c4cc5ccccc5o4)c3)c2[C@@H]1CCO (some centres not stated),x,x,59*,-6,x,13
O=C(Cc1c[nH]c2ccccc12)Nc1ccc(Nc2cccnc2)c(-c2ccc(OC(F)(F)F)cc2)c1,x,x,44,x,x,5
O=C(CSc1nc2cc(Cl)ccc2o1)Nc1ccc(N2CCOCC2)cc1,-3,19*,x,3,5,x
Cc1ccc(Oc2c(C(N)=O)cc([N+](=O)[O-])cc2[N+](=O)[O-])cc1,19,-2,0,0,57*,2
CC12CC3CC(C)(C1)CC(C(=O)N1CCN(C(=O)c4ccco4)CC1)(C3)C2,9,0,-2,-4,-3,1
CN(C)C(=O)N1CCN(C(=O)[C@H]2O[C@@H](n3ccc(N)nc3=O)[C@H](O)[C@@H]2O)CC1,x,x,1,x,x,2
CCn1c(O)c(N=NC(=O)c2ccc(CSc3nncn3C)cc2)c2ccccc21,-16,-2,1,3,53*,9
CCCCOc1ccc(C(=O)CCN2CCCCC2)cc1,12,-1,23,-3,-11,5
CCC(=O)N1CCN(c2ccc(NC(=O)COc3ccccc3Cl)cc2)CC1,13,4,16,-2,-19,21
CCN1/C(=C/c2ccc3cc(C)ccc3[n+]2CC)Sc2ccccc21,-34,0,56*,-8,x,26
COCCNC(=O)CN1CCCCCC1,2,-2,1,-1,5,5
O=[N+]([O-])c1ccc(-c2cnc(SCc3ccccc3Cl)[nH]2)cc1,13,-3,52*,-13,-4,1
O=C(CCCC(=O)c1ccccc1)NCCc1ccccc1F,11,-1,73*,-2,-7,40*
